Assay results published in ChEMBL document CHEMBL4350958, “Rational Design of Short Peptide Variants by Using Kunitzin-RE, an Amphibian-Derived Bioactivity Peptide, for Acquired Potent Broad-Spectrum Antimicrobial and Improved Therapeutic Potential of Commensalism Coinfection of Pathogens” (J Med Chem, 2019).

Legend:
Staphylococcus aureus [1] = experiment: Bactericidal activity against Staphylococcus aureus ATCC 25923 incubated for 24 hrs followed by replating on agar plate and measured after overnight incubation; type: functional; conditions: ATCC 25923, 24 h, read-out: MBC>99.9
Outline: (§1)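 After the 24 h, 37 °C MHB microdilution MIC assay, 50 μL from each well was plated on agar and incubated overnight. MBC taken as lowest peptide concentration killing >99.9% of cells. At least three independent experiments, each with three technical replicates.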

[2] = Conformational stability in sodium dodecyl sulfate assessed as beta-sheet conformation by measuring absorption spectra at minimum dichroic band at 35 uM by CD spectra analysis; type: physicochemical
Outline: (§2)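 CD spectra from 190 to 250 nm of peptide at 35 μM in 10 mM PBS, 30 mM SDS micelles or 50% TFE, recorded in a 1.0-mm quartz cell. Ellipticity was converted to mean residue ellipticity. Three independent scans, each averaged over more than 3 runs.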

[3] = Conformational stability in sodium dodecyl sulfate assessed as beta-sheet conformation by measuring absorption spectra at maximum dichroic band at 35 uM by CD spectra analysis; type: physicochemical; outline: as §2
Candida albicans [4] = experiment: Fungicidal activity against Candida albicans cgmcc2.2086 incubated for 48 hrs followed by replating on YM agar plate and measured after 48 hrs; type: functional
Outline: (§3)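 Yeast diluted in MOPS-buffered RPMI 1640 to (0.5–1) × 10^3 CFU/mL (CLSI M27-A2, modified) and mixed 1:1 with peptide serially diluted in 0.2% BSA. After 48 h at 28 °C, 50 μL per well was plated on YM agar and incubated 48 h at 28 °C. MFC taken as the lowest concentration killing ≥99.9% of cells. Three or more independent experiments, triplicate wells.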

Escherichia coli [5] = experiment: Bactericidal activity against Escherichia coli K99 incubated for 24 hrs followed by replating on agar plate and measured after overnight incubation; type: functional; conditions: K99, 24 h, read-out: MBC>99.9
Outline: (§4)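 Mid-log bacteria diluted in MHB to (0.5–1) × 10^5 CFU/mL and mixed 1:1 with peptide serially diluted in 0.2% BSA. After 24 h at 37 °C, 50 μL of each mixture was plated on agar and incubated overnight. MBC taken as the lowest concentration killing >99.9% of cells. At least three independent experiments, each with three technical replicates.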

Candida albicans [6] = experiment: Antifungal activity against Candida albicans cgmcc2.2086 measured after 48 hrs in presence of KCl by broth microdilution method; type: functional; conditions: cgmcc2.2086, 48 h
Candida albicans [7] = experiment: Antifungal activity against Candida albicans cgmcc2.2086 measured after 48 hrs in presence of FeCl by broth microdilution method; type: functional; conditions: cgmcc2.2086, 48 h
Candida parapsilosis = experiment: Fungicidal activity against Candida parapsilosis cgmcc2.3989 incubated for 48 hrs followed by replating on YM agar plate and measured after 48 hrs; type: functional; outline: as §3
[8] = Therapeutic index, ratio of MHC10 for hemolytic activity in human RBC to MIC95 against Candida parapsilosis cgmcc2.3989; type: toxicity; conditions: human red blood cells (erythrocytes), read-out: TI
Outline: (§5)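 Therapeutic index = MHC divided by MIC. MHC is the lowest concentration giving >10% lysis of human RBC (1 h, 37 °C, 1-128 µM, A576). MIC is 95% growth inhibition by broth microdilution: bacteria in MHB 24 h at 37 °C; Candida in MOPS-buffered RPMI 1640 at (0.5–1) × 10^3 CFU mL−1, 48 h at 28 °C.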

Staphylococcus aureus [9] = experiment: Bactericidal activity against Staphylococcus aureus ATCC 29213 incubated for 24 hrs followed by replating on agar plate and measured after overnight incubation; type: functional; conditions: ATCC 29213, 24 h, read-out: MBC>99.9; outline: as §1
[10] = test system: Staphylococcus epidermidis; experiment: Antibacterial activity against Staphylococcus epidermidis ATCC 12228 measured after 24 hrs; type: functional; conditions: ATCC 12228, 24 h
Outline: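 Broth microdilution adapted from NCCLS. Mid-log bacteria were diluted in MHB to a final (0.5–1) × 10^5 CFU mL−1. Peptides were serially diluted in 0.2% BSA and mixed with an equal volume of cells. After 24 h at 37 °C, MIC was read at A492 as the lowest concentration inhibiting 95% of growth. At least three independent experiments, each with three technical replicates.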

[11] = Therapeutic index, ratio of MHC10 for hemolytic activity in human RBC to MIC95 against Staphylococcus epidermidis ATCC 12228; type: toxicity; conditions: human red blood cells (erythrocytes), read-out: TI; outline: as §5
Escherichia coli [12] = experiment: Antibacterial activity against Escherichia coli ATCC 25922 measured after 18 to 24 hrs in presence of NH4Cl; type: functional
Staphylococcus aureus [13] = experiment: Antibacterial activity against methicillin-resistant Staphylococcus aureus ATCC 43300 measured after 24 hrs; type: functional; conditions: ATCC 43300, 24 h
Outline: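 Broth microdilution modified from NCCLS. Mid-log bacteria at (0.5–1) × 10^5 CFU mL−1 in MHB, mixed with peptides serially diluted in 0.2% BSA. Incubated 24 h at 37 °C, read at A492. MIC taken as lowest concentration giving 95% growth inhibition. At least three independent experiments, each with three technical replicates.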

Escherichia coli [14] = experiment: Bactericidal activity against Escherichia coli UB1005 incubated for 24 hrs followed by replating on agar plate and measured after overnight incubation; type: functional; conditions: UB1005, 24 h, read-out: MBC>99.9; outline: as §4
[15] = Therapeutic index, ratio of MHC10 for hemolytic activity in human RBC to MIC95 against Candida albicans cgmcc2.2086; type: toxicity; conditions: human red blood cells (erythrocytes), read-out: TI; outline: as §5
[16] = Conformational stability in sodium dodecyl sulfate at 35 uM by CD spectra analysis; type: physicochemical; outline: as §2
Lipopolysaccharide (LPS) = experiment: Displacement of BODIPY-TR-cadaverine from Escherichia coli O111:B4 LPS after 1 hr by spectrofluorophotometric method
Outline: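 LPS from E. coli O111:B4 (50 μg/mL) preincubated 4 h with BODIPY-TR-cadaverine (5 μg/mL) in 50 mM Tris, pH 7.4. Mixed with equal volume of peptide (1-64 µM) and incubated 1 h at 37 °C, then fluorescence read. %ΔF = (Fobs−F0)/(F100−F0)×100, with 10 μg mL-1 polymyxin B defining F100. Three technical replicates per experiment.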

Row | Substance | MBC (Staphylococcus aureus [1]) | Activity [2] | Wavelength of maximum dichroic band [3] | MFC<=99.9 (Candida albicans [4]) | MBC (Escherichia coli [5]) | MIC95 (Candida albicans [6]) | MIC95 (Candida albicans [7]) | MFC<=99.9 (Candida parapsilosis) | selectivity ratio [8] | MBC (Staphylococcus aureus [9]) | MIC95 [10] | selectivity ratio [11] | MIC95 (Escherichia coli [12]) | MIC95 (Staphylococcus aureus [13]) | MBC (Escherichia coli [14]) | selectivity ratio [15] | Stability [16] | Activity (Lipopolysaccharide (LPS))
1 | H-AARIILRYRFR-NH2 | 16 µM | 216 to 220 nm | 200 nm | 64 µM | 8 µM | 64 µM | 64 µM | 128 µM | 8 | 8 µM | 2 µM | 64 | 8 µM | 4 µM | 8 µM | 8 |  | 
2 | H-AARIILRLRFR-NH2 | 4 µM | 216 to 220 nm | 200 nm | 16 µM | 4 µM | 8 µM | 8 µM | 8 µM | 50.8 | 4 µM | 2 µM | 128 | 4 µM | 2 µM | 8 µM | 50.8 |  | 
3 | H-AARIILRDRFR-NH2 |  |  |  |  |  | > 128 µM | > 128 µM |  | 2 |  | > 128 µM | 2 | > 128 µM | > 128 µM |  | 2 | Unstable | 
4 | H-AARIILRFRFR-NH2 | 4 µM | 216 to 220 nm | 200 nm | 16 µM | 4 µM | 8 µM | 8 µM | 8 µM | 50.8 | 4 µM | 2 µM | 128 | 4 µM | 2 µM | 8 µM | 50.8 |  | 
5 | H-AARIILRGRFR-NH2 | 32 µM |  |  |  | 8 µM | 128 µM | 128 µM |  | 5.04 | 8 µM | 8 µM | 26.9 | 8 µM | 8 µM | 8 µM | 5.04 | Unstable | 
6 | H-AARIILRTRFR-NH2 | 32 µM | 216 to 220 nm | 200 nm |  | 8 µM | > 128 µM | > 128 µM |  | 4 | 32 µM | 16 µM | 16 | 8 µM | 16 µM | 8 µM | 4 |  | 
7 | H-AARIILRWFRR-NH2 | 8 µM | 216 to 220 nm | 200 nm | 8 µM | 4 µM | 8 µM | 8 µM | 8 µM | 50.8 | 8 µM | 2 µM | 53.8 | 2 µM | 8 µM | 4 µM | 50.8 |  | 
8 | H-AARIILRWRFR-NH2 | 4 µM | 216 to 220 nm | 200 nm | 8 µM | 4 µM | 8 µM | 8 µM | 8 µM | 50.8 | 2 µM | 1 µM | 215 | 4 µM | 1 µM | 4 µM | 50.8 |  | Dose-dependent effect
